Results from ChEMBL document CHEMBL4706768, “Discovery of Potent, Selective Triazolothiadiazole-Containing c-Met Inhibitors” (ACS Med Chem Lett, 2021).

Tests used:
[1] = Stability in human liver microsomes after 30 mins
[2] = Stability in rat liver microsomes after 30 mins
[3] = molecular target: T1, Hepatocyte growth factor receptor (Homo sapiens, UniProt P08581); test: Inhibition of c-MET in human SNU-5 cells measured after 6 hrs by steady-glo luciferase reporter gene assay; assay type: cell-based
Homo sapiens = species on record: Homo sapiens; test: Selectivity ratio of IC50 for inhibition of recombinant human N-terminal GST/His-tagged PDE3A (669 to 1141 residues) expressed in baculovirus infected Sf9 insect cells to IC50 for inhibition of c-MET in human SNU-5 cells
[4] = molecular target: cGMP-inhibited 3',5'-cyclic phosphodiesterase 3A (Homo sapiens, UniProt Q14432); test: Inhibition of recombinant human N-terminal GST/His-tagged PDE3A (669 to 1141 residues) expressed in baculovirus infected Sf9 insect cells using iFL-cAMP as substrate preincubated for 15 mins followed by substrate addition and measured after 40 mins by fluorescence assay
[5] = Unbound intrinsic clearance in mouse hepatocytes assessed per million cells; assay type: ADME, cell-based, Hepatocyte
[6] = Unbound intrinsic clearance in human hepatocytes assessed per million cells; assay type: ADME, cell-based, Hepatocyte
[7] = molecular target: T1, Hepatocyte growth factor receptor; test: Inhibition of c-Met (unknown origin) using poly Glu-Tyr as substrate preincubated for 10 mins followed by ATP addition by phosphoenolpyruvate/pyruvate kinase/lactate dehydrogenase coupled radiometric assay
[8] = Stability in rat hepatocytes after 30 mins; assay type: ADME, cell-based, Hepatocyte; conditions: read-out: Stabilty
[9] = Clearance in dog at 0.8 mg/kg, iv; assay type: ADME, organism-based, Canis lupus familiaris; conditions: in vivo
Procedure, shortened: (§1)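 For dogs, dosing was IV 0.8 mpk or PO 12 mpk, the oral formulation being 30% PG/10% Solutol/1% HPMC-AS. IV and PO parameters were obtained from the corresponding arms.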

[10] = Oral bioavailability in dog at 12 mg/kg; assay type: ADME, organism-based, Canis lupus familiaris; conditions: in vivo; procedure, shortened: as §1
[11] = AUC in dog at 12 mg/kg, po; assay type: ADME, organism-based, Canis lupus familiaris; set-up: dose 12 mg/kg; conditions: in vivo; procedure, shortened: as §1
[12] = AUC in mouse at 13 mg/kg, po; assay type: ADME, organism-based; set-up: dose 13 mg/kg; conditions: in vivo
Procedure, shortened: (§2)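 Mice received IV 0.8 mpk or PO 13 mpk, the oral dose in 0.5% MC/0.1% Tween 80 vehicle. Parameters came from the respective IV or PO dosing.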

[13] = Half life in mouse at 0.8 mg/kg, iv; assay type: ADME, organism-based; conditions: in vivo; procedure, shortened: as §2
[14] = Volume of distribution at steady state in mouse at 0.8 mg/kg, iv; assay type: ADME, organism-based; conditions: in vivo, read-out: Vdss; procedure, shortened: as §2
[15] = Oral bioavailability in rat at 2.6 mg/kg; assay type: ADME, organism-based; conditions: in vivo
Procedure, shortened: (§3)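 Rats received IV 0.9 mpk or PO 2.6 mpk, the oral dose formulated in 0.5% MC/0.1% Tween 80. PK parameters were derived from the IV and PO dosing arms.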

[16] = Volume of distribution at steady state in rat at 0.9 mg/kg, iv; assay type: ADME, organism-based; conditions: in vivo, read-out: Vdss; procedure, shortened: as §3
SNU-5 [17] = test: Antitumor activity against human SNU-5 cells xenografted in SCID mouse assessed as tumor growth at 10 mg/kg qd measured 38 days post tumor implantation relative to control; assay type: functional
Procedure, shortened: (§4)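 SCID mice carrying SNU-5 tumors were dosed at 3, 10 or 30 mpk. Tumor growth was compared with untreated controls as T/C. Body weight was followed through the dosing regimen.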

SNU-5 [18] = test: Antitumor activity against human SNU-5 cells xenografted in SCID mouse assessed as tumor growth at 3 mg/kg qd measured 38 days post tumor implantation relative to control; assay type: functional; procedure, shortened: as §4
SNU-5 [19] = test: Antitumor activity against human SNU-5 cells xenografted in SCID mouse assessed as tumor regression measured 38 days post tumor implantation; assay type: functional; procedure, shortened: as §4
[20] = Volume of distribution at steady state in dog at 0.8 mg/kg, iv; assay type: ADME, organism-based, Canis lupus familiaris; conditions: in vivo, read-out: Vdss; procedure, shortened: as §1
[21] = AUC in rat at 2.6 mg/kg, po; assay type: ADME, organism-based; set-up: dose 2.6 mg/kg; conditions: in vivo; procedure, shortened: as §3
[22] = Half life in dog at 0.8 mg/kg, iv; assay type: ADME, organism-based, Canis lupus familiaris; conditions: in vivo; procedure, shortened: as §1
[23] = Half life in monkey at 0.9 mg/kg, iv; assay type: ADME, organism-based, Macaca mulatta; conditions: rhesus monkey, in vivo
SNU-5 [24] = test: Antitumor activity against human SNU-5 cells xenografted in SCID mouse assessed as tumor regression at 30 mg/kg qd measured 38 days post tumor implantation relative to control; assay type: functional; procedure, shortened: as §4
[25] = Toxicity in human SNU-5 cells xenografted SCID mouse assessed as body weight loss at 30 mg/kg qd; assay type: organism-based; conditions: in vivo; procedure, shortened: as §4
[26] = Volume of distribution at steady state in monkey at 0.9 mg/kg, iv; assay type: ADME, organism-based, Macaca mulatta; conditions: rhesus monkey, in vivo, read-out: Vdss
[27] = Cmax in rat at 2.6 mg/kg, po; assay type: ADME, organism-based; set-up: route oral, dose 2.6 mg/kg; conditions: in vivo; procedure, shortened: as §3
[28] = Clearance in mouse at 0.8 mg/kg, iv; assay type: ADME, organism-based; conditions: in vivo; procedure, shortened: as §2
[29] = Clearance in rat at 0.9 mg/kg, iv; assay type: ADME, organism-based; conditions: in vivo; procedure, shortened: as §3
[30] = Half life in rat at 0.9 mg/kg, iv; assay type: ADME, organism-based; conditions: in vivo; procedure, shortened: as §3
[31] = Cmax in mouse at 13 mg/kg, po; assay type: ADME, organism-based; set-up: route oral, dose 13 mg/kg; conditions: in vivo; procedure, shortened: as §2
[32] = Oral bioavailability in mouse at 13 mg/kg; assay type: ADME, organism-based; conditions: in vivo; procedure, shortened: as §2
[33] = Clearance in monkey at 0.9 mg/kg, iv; assay type: ADME, organism-based, Macaca mulatta; conditions: rhesus monkey, in vivo
[34] = Cmax in dog at 12 mg/kg, po; assay type: ADME, organism-based, Canis lupus familiaris; set-up: route oral, dose 12 mg/kg; conditions: in vivo; procedure, shortened: as §1
[35] = Half life in rat at 1 mg/kg, iv; assay type: ADME, organism-based; conditions: in vivo
[36] = Clearance in rat at 1 mg/kg, iv; assay type: ADME, organism-based; conditions: in vivo

Sequence of cGMP-inhibited 3',5'-cyclic phosphodiesterase 3A (Q14432 whole entry, the tested form may be a part): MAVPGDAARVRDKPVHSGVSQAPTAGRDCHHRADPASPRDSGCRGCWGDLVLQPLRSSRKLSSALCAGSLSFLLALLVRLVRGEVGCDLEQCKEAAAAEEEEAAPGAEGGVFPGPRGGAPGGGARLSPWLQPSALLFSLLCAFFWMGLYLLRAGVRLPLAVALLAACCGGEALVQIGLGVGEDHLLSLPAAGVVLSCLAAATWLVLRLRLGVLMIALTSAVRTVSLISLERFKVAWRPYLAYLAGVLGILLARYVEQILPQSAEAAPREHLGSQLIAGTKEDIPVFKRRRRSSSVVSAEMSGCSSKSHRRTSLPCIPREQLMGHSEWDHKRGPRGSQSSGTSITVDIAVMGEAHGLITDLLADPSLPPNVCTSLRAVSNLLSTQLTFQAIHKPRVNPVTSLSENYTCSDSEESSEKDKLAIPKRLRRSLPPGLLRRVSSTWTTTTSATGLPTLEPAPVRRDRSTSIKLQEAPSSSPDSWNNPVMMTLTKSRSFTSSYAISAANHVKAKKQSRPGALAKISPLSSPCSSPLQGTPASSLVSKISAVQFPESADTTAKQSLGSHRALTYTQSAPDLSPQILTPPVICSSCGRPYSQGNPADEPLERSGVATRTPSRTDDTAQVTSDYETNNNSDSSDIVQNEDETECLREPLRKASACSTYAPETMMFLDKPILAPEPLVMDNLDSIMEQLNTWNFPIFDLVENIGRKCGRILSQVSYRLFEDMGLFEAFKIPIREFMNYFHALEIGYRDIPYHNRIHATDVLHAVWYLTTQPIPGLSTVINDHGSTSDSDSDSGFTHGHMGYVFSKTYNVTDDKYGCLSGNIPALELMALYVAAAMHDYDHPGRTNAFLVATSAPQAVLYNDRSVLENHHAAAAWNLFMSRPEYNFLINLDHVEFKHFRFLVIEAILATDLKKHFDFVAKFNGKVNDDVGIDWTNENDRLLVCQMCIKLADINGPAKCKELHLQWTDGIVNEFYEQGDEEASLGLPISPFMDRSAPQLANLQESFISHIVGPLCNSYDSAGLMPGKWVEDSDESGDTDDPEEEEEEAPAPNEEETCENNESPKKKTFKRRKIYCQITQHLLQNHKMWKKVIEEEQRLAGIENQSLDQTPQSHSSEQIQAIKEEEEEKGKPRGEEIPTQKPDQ
T1 sequence (P08581 whole entry, the tested form may be a part): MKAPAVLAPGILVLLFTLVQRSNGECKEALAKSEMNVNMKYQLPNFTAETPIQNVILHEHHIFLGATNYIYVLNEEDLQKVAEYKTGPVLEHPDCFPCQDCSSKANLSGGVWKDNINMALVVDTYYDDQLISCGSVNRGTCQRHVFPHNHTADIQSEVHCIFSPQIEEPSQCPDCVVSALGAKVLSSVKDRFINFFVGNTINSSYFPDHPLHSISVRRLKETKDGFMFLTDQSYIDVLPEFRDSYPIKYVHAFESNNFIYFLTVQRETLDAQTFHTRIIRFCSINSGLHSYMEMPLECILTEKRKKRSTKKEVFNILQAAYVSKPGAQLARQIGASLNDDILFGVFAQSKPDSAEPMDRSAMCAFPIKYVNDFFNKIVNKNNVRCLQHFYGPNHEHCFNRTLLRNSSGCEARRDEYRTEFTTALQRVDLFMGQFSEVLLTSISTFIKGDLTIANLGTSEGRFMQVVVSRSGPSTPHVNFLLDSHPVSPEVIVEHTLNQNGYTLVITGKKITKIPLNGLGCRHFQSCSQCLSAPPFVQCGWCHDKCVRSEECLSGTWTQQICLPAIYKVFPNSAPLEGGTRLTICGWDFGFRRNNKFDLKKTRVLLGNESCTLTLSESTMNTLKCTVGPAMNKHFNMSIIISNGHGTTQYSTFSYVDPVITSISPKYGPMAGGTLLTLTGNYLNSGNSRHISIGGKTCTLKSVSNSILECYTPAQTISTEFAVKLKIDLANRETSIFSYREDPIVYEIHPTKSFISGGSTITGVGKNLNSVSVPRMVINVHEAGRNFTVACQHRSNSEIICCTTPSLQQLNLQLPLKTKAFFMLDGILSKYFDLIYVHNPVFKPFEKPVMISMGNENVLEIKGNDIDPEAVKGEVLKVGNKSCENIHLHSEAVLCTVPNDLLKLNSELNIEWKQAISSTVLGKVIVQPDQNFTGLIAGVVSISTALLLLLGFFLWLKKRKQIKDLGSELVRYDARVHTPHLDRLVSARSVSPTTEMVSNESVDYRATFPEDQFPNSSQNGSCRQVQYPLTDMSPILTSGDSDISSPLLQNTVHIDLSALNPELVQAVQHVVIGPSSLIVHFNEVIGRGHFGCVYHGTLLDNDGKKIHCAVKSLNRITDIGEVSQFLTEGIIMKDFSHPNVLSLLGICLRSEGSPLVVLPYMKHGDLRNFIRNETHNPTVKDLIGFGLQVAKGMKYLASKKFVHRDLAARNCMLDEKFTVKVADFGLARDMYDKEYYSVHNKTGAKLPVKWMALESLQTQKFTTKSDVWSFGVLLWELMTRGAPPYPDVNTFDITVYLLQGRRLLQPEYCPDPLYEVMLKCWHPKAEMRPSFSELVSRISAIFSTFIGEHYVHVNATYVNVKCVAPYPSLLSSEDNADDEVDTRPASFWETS

Q: With `Oc1ccc(Cc2nnc3n2N=C(c2ccc(F)cc2)CS3)cc1` as the compound, how does the remaining at 0.5 h [1] read?
A: 73%

Q: And the remaining at 0.5 h [2]?
A: 2.6%

Q: For `Cc1nn(C)cc1-c1nn2c([C@H](C)c3ccc4ncccc4c3)nnc2s1`, which IC50 [3] is on record?
A: 3 nM

Q: What about the Ratio IC50 (Homo sapiens) of the same compound?
A: 67

Q: And the IC50 [4]?
A: 200 nM

Q: Which results are given for `C[C@H](c1ccc2ncccc2c1)c1nnc2sc(-c3cnn(C)c3)nn12`?
A: IC50 [3]: 84 nM; Ratio IC50 (Homo sapiens): 95; CL free [5]: 7 µL/min; IC50 [4]: 7900 nM; CL free [6]: 5.8 µL/min; Ki [7]: 240 nM

Q: Which remaining at 0.5 h [8] does the source give for `Clc1cccc(Nc2nn3c(Cn4ccc5ncccc54)nnc3s2)c1` here?
A: 60%

Q: With `Oc1ccc(Cc2nnc3sc(Nc4cccc(Cl)c4)nn23)cc1Cl` as the compound, how does the remaining at 0.5 h [8] read?
A: 63%

Q: Which remaining at 0.5 h [8] does the source give for `Oc1ccc(Cc2nnc3sc(Nc4cccc(Cl)c4)nn23)cc1F` here?
A: 56%

Q: For `Clc1cccc(Nc2nn3c(Cc4ccc5ncccc5c4)nnc3s2)c1`, which remaining at 0.5 h [8] is on record?
A: 45%

Q: What does the source list for `Oc1ccc(Cc2nnc3sc(Nc4ccccc4)nn23)cc1`?
A: remaining at 0.5 h [1]: 68%; remaining at 0.5 h [2]: 40%

Q: For `Oc1ccc(Cc2nnc3ccc(-c4ccc(F)cc4)nn23)cc1`, which remaining at 0.5 h [1] is on record?
A: 50%

Q: And the remaining at 0.5 h [2]?
A: 32%

Q: With `Cn1cc(Nc2nn3c(C(F)(F)c4ccc5ncccc5c4)nnc3s2)cn1` as the compound, how does the clearance [9] read?
A: 14 mL/min/kg

Q: What about the bioavailability [10] of the same compound?
A: 66%

Q: And the AUC [11]?
A: 9.9 µg/h/mL

Q: And the AUC [12]?
A: 16 µg/h/mL

Q: And the half-life [13]?
A: 1.8 h

Q: And the Vd [14]?
A: 1 L/kg

Q: What about the IC50 [3] of the same compound?
A: 4 nM

Q: And the Ratio IC50 (Homo sapiens)?
A: 2020

Q: What about the bioavailability [15] of the same compound?
A: 29%

Q: What about the Vd [16] of the same compound?
A: 0.7 L/kg

Q: What about the T/C (SNU-5 [17]) of the same compound?
A: 54.2%

Q: And the T/C (SNU-5 [18])?
A: 16.6%

Q: What about the Activity (SNU-5 [19]) of the same compound?
A: Dose-dependent effect

Q: What about the Vd [20] of the same compound?
A: 1.6 L/kg

Q: And the AUC [21]?
A: 0.6 µg/h/mL

Q: And the half-life [22]?
A: 3.6 h

Q: What about the half-life [23] of the same compound?
A: 2 h

Q: And the Activity (SNU-5 [24])?
A: -23.9%

Q: What about the Activity [25] of the same compound?
A: Non-Toxic

Q: What about the Vd [26] of the same compound?
A: 1.2 L/kg

Q: What about the Cmax [27] of the same compound?
A: 150 ng/mL

Q: What about the IC50 [4] of the same compound?
A: 8070 nM

Q: And the Ki [7]?
A: 21 nM

Q: And the clearance [28]?
A: 21 mL/min/kg

Q: What about the clearance [29] of the same compound?
A: 25 mL/min/kg

Q: What about the half-life [30] of the same compound?
A: 1.4 h

Q: What about the Cmax [31] of the same compound?
A: 4800 ng/mL

Q: And the bioavailability [32]?
A: 100%

Q: What about the clearance [33] of the same compound?
A: 23 mL/min/kg

Q: What about the Cmax [34] of the same compound?
A: 1300 ng/mL

Q: Which remaining at 0.5 h [1] does the source give for `Oc1ccc(Cn2cnc3ncc(-c4ccc(F)cc4)nc32)cc1` here?
A: 51%

Q: And the remaining at 0.5 h [2]?
A: 56%

Q: For `C[C@@H](c1ccc2ncccc2c1)c1nnc2sc(Nc3cnn(C)c3)nn12`, which IC50 [3] is on record?
A: 5 nM

Q: And the Ratio IC50 (Homo sapiens)?
A: 600

Q: What about the IC50 [4] of the same compound?
A: 3000 nM

Q: And the Ki [7]?
A: 20 nM

Q: With `Clc1cccc(Nc2nn3c(Cc4ccc5c(c4)OCO5)nnc3s2)c1` as the compound, how does the remaining at 0.5 h [8] read?
A: 64%

Q: Which results are given for `CC(c1ccc2ncccc2c1)c1nnc2sc(-c3cnn(C)c3)nn12` (racemic)?
A: IC50 [3]: 30 nM; CL free [5]: 7.4 µL/min; CL free [6]: 3.2 µL/min; Ki [7]: 50 nM

Q: For `Cn1cc(-c2nn3c(Cc4ccc5ncccc5c4)nnc3s2)cn1`, which half-life [35] is on record?
A: 1.1 h

Q: And the clearance [36]?
A: 24.5 mL/min/kg

Q: What about the CL free [5] of the same compound?
A: 6.2 µL/min

Q: What about the CL free [6] of the same compound?
A: 4.8 µL/min

Q: Which remaining at 0.5 h [8] does the source give for `Oc1cccc(Cc2nnc3sc(Nc4cccc(Cl)c4)nn23)c1` here?
A: 55%

Q: Which IC50 [3] does the source give for `Cc1nn(C)cc1-c1nn2c([C@@H](C)c3ccc4ncccc4c3)nnc2s1` here?
A: 3 nM

Q: What about the Ratio IC50 (Homo sapiens) of the same compound?
A: 33

Q: And the IC50 [4]?
A: 100 nM
